The source of these data is article PMC3404467 (Journal of Medicinal Chemistry, 2012).

Series [1] concerns the target T1, hNPFF1R (Homo sapiens, UniProt Q9GZQ6). Briefly: IP accumulation assay, wt hNPFF1R in COS-7 cells with chimeric G-protein. The series is classed as cell-based. As to conditions: for functional behaviour at NPFF1R: IP accumulation assays; for functional behaviour at NPFF1R / IP accumulation at NPFF1R: wt NPFF1R; for IP accumulation at NPFF1R: at 10 μM; for x-fold: wt hNPFF1R, EC50(compound)/EC50(endogenous ligand NPVF at wt).

The target of the next series is human NPFF2 receptor (Homo sapiens, UniProt Q9Y5X5). Nature of the series: IP accumulation assay, wt hNPFF2R in COS-7 cells with chimeric G-protein. In kind it is cell-based. Conditions: for functional behaviour at NPFF2R: IP accumulation assays, wt NPFF2R; for x-fold: wt hNPFF2R, EC50(compound)/EC50(NPFF at wt).
Series [2] concerns the target T1, hNPFF1R. Briefly: Antagonism: NPVF concentration-response curves. The series is classed as cell-based. Conditions: against NPVF.
Another series concerns the target Y^7.35A_hNPFF2R (Homo sapiens, UniProt Q9Y5X5, Y417A). Briefly: IP accumulation assay, Y^7.35A mutant of hNPFF2R. The series is classed as cell-based. Conditions: Y^7.35A hNPFF2R; ratio to EC50 of NPFF at wt.
A further series relates to COS-7 cells. Briefly: Resazurin-based cell viability assay. On the set-up: species or system African Green Monkey. Conditions: 2 h incubation, at high compound concentrations. Put shortly: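 COS-7 cells seeded 30,000/well, grown to subconfluency, exposed 2 h to varying concentrations in DMEM (4.5 g/L glucose, L-glutamine, 10% heat-inactivated FCS). Controls were 70% EtOH for 10 min and FCS medium. Cells were washed twice in serum-free medium, then given 10% resazurin in serum-free medium for 2 h at 37°C. Resorufin fluorescence was read at ex 550/em 595 nm. Two independent experiments, triplicates; IC50 derived.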
(In general: The colour change of resazurin is a common sign of viable cells or microbes.)

For series [3] the following is noted: rats, spinal nerve ligation; cited from earlier work.
Another series deals with Y^7.33A_hNPFF2R (Homo sapiens, UniProt Q9Y5X5, Y415A). Briefly: IP accumulation assay, Y^7.33A mutant of hNPFF2R. In kind it is cell-based. Conditions: Y^7.33A hNPFF2R; ratio to EC50 of NPFF at wt.
The target of a further series is D^6.59A_hNPFF2R (Homo sapiens, UniProt Q9Y5X5, D400A). Briefly: IP accumulation assay, D^6.59A mutant of hNPFF2R. The series is classed as cell-based. As to conditions: D^6.59A hNPFF2R; ratio to EC50 of NPFF at wt.
The next series has as its target Y^5.38A hNPFF2 receptor (Homo sapiens, UniProt Q9Y5X5, Y321A). Nature of the series: IP accumulation assay, Y^5.38A mutant of hNPFF2R. The series is classed as cell-based. As to conditions: Y^5.38A hNPFF2R; ratio to EC50 of NPFF at wt.
For series [4], the target named is T1, hNPFF1R. As to conditions: CHO-hNPFF1R cells, up to 10 μM; cited from earlier work.
In the next series the test system is hNPFF2R. As to conditions: cited from earlier work.

Chain of human NPFF2 receptor (Q9Y5X5 whole entry): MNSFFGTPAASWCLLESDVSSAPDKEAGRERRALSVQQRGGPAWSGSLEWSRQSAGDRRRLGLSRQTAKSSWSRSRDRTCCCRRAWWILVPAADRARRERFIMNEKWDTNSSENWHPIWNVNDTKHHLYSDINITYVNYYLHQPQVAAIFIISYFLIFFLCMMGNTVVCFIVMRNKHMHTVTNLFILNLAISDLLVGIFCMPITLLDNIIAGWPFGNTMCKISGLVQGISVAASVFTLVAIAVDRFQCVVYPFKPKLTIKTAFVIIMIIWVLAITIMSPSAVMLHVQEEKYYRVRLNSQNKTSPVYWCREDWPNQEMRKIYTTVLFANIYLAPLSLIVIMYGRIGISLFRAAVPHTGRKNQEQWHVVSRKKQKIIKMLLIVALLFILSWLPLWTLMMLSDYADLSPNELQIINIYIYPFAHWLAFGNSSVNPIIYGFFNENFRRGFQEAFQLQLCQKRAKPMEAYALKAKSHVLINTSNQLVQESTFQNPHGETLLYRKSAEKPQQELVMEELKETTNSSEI
T1 sequence (Q9GZQ6 whole entry): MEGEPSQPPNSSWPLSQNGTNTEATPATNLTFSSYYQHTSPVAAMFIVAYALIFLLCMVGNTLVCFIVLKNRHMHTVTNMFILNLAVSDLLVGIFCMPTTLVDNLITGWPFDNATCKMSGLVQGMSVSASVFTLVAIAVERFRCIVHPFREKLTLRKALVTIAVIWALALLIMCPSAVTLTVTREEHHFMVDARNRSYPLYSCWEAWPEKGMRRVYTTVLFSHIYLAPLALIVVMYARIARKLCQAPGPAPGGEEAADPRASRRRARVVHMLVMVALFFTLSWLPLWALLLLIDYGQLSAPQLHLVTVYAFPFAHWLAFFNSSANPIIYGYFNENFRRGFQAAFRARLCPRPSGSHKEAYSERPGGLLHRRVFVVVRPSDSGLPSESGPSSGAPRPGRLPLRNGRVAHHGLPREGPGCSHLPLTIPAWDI
Chain of Y^7.35A_hNPFF2R (Q9Y5X5 whole entry Y417A): as the sequence (Q9Y5X5 whole entry) above, with Y417A counted along it
Chain of D^6.59A_hNPFF2R (Q9Y5X5 whole entry D400A): as the sequence (Q9Y5X5 whole entry) above, with D400A counted along it
Chain of Y^5.38A hNPFF2 receptor (Q9Y5X5 whole entry Y321A): as the sequence (Q9Y5X5 whole entry) above, with Y321A counted along it
Chain of Y^7.33A_hNPFF2R (Q9Y5X5 whole entry Y415A): as the sequence (Q9Y5X5 whole entry) above, with Y415A counted along it

For `NC(N)=NCCC[C@@H](NC(=O)C(c1ccccc1)c1ccccc1)C(=O)NCc1ccc(O)cc1` [BIBP3226, (R)-N(2)-(diphenylacetyl)-N-[(4-hydroxyphenyl)-methyl]-argininamide, reference compound], on hNPFF1R [1], the “functional behaviour at NPFF1R” value is “competitive antagonist” and the “IP accumulation at NPFF1R” value is on record as “no IP accumulation”. Moreover, at human NPFF2 receptor, the “functional behaviour at NPFF2R” value is recorded as “partial agonist” and the x-fold was determined as 137 fold. Moreover, on hNPFF1R [2], the Schild plot slope is reported as 0.89 ± 0.05. Further, on Y^7.35A_hNPFF2R, the x-fold is recorded as 66 fold.

For the molecule `N=C(N)N/N=C/C12CC3CC(CC(C3)C1)C2` [AC-970], the “functional behaviour at NPFF1R” value at hNPFF1R [1] is reported as “competitive antagonism”. For the same molecule, the “IP accumulation at NPFF1R” value on hNPFF1R [1] is recorded as “no IP accumulation”. For the same molecule, the “cytotoxicity (relative cell viability)” value in the series with COS-7 cells is recorded as “cytotoxic effect”. In addition, the “antinociceptive effect on mechanical allodynia” value in series [3] is “reversing established mechanical allodynia”. The x-fold stood at 4901 fold on Y^7.33A_hNPFF2R; 5211 fold on D^6.59A_hNPFF2R; 175 fold on human NPFF2 receptor; 1440 fold at Y^5.38A hNPFF2 receptor; 177 fold at Y^7.35A_hNPFF2R. In addition, on human NPFF2 receptor, the “functional behaviour at NPFF2R” value is “full agonists”. This molecule displayed a Schild plot slope on hNPFF1R [2] of 1.04 ± 0.19.

In the case of `N=C(N)N/N=C/c1ccc(-c2ccc(Br)cc2C(F)(F)F)o1` [AC-216], on hNPFF1R [1], the “functional behaviour at NPFF1R” value is given as “full agonist” and the x-fold came to 3308 fold. Besides, the “cytotoxicity (relative cell viability)” value in the series with COS-7 cells is recorded as “cytotoxic effect”. Further, at human NPFF2 receptor, it took 1.16 ± 0.638 µM to reach a half-maximal effect (EC50), the “functional behaviour at NPFF2R” value is reported as “full agonists” and the x-fold was found to be 977 fold. Besides, at Y^7.35A_hNPFF2R, the x-fold is listed as 738 fold.

Take `N=C(N)NCCC[C@H](NC(=O)C12CC3CC(CC(C3)C1)C2)C(=O)N[C@@H](Cc1ccccc1)C(N)=O` [RF9, 1-Adamantanecarbonyl-RF-NH2, reference compound]: the “activity in cAMP accumulation assay” value on hNPFF1R [4] was “inactive”. On hNPFF1R [1], the “functional behaviour at NPFF1R” value is on record as “agonistic activity” and the x-fold stood at 41 fold. Moreover, the “effect on stimulation of [^35S]GTPγS binding” value with hNPFF2R (hNPFF2R membranes, up to 100 μM) is reported as “no effect”. Further, in the series on hNPFF2R (in the presence of high concentrations of RF9), the “right-shift of concentration-effect curves of NPFF” value is ~ 160 fold. Moreover, at human NPFF2 receptor, the “functional behaviour at NPFF2R” value is on record as “agonistic activity” and the x-fold was found to be 222 fold. At Y^7.35A_hNPFF2R, the x-fold was found to be 277 fold.

Regarding `N=C(N)N/N=C/c1ccc(Br)c(Br)c1` [AC-093], on hNPFF1R [1], the “functional behaviour at NPFF1R” value is given as “partial agonists” and the x-fold was determined as 310 fold. Moreover, the “cytotoxicity (relative cell viability)” value in the series on COS-7 cells was “cytotoxic effect”. Also, on human NPFF2 receptor, the “functional behaviour at NPFF2R” value is recorded as “full agonists” and the x-fold is on record as 1291 fold.

Take `N=C(N)N/N=C/c1ccc(Cl)c(C(F)(F)F)c1` [AC-099]: the “functional behaviour at NPFF1R” value at hNPFF1R [1] was “partial agonists”. In addition, the “functional behaviour at NPFF2R” value at human NPFF2 receptor is recorded as “full agonists”.

As usually defined, the EC50 is the concentration that produces a half-maximal response.
